Test results: ChEMBL document CHEMBL1687778, “Genetic determinants involved in the susceptibility of Pseudomonas aeruginosa to beta-lactam antibiotics” (2010)
Converted amounts (≈) assume the structure as drawn.

What was measured:
Type in all cases: functional
Pseudomonas aeruginosa [1] = assay: Antimicrobial activity against Pseudomonas aeruginosa PA14 PA0667 harboring mutation in putative metallopeptidase by Etest method
Procedure, shortened: (§1)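 Overnight LB cultures (37°C) diluted in sterile 0.85% NaCl to about 1 × 10^7 CFU/ml. 100 µl spread on Mueller-Hinton agar, one Etest strip per plate, 18 h at 37°C. Ceftazidime, imipenem and meropenem tested. Wild-type PA14 plate included in each set. Each mutant verified in triplicate.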

Pseudomonas aeruginosa [2] = assay: Antimicrobial activity against wild type Pseudomonas aeruginosa PA14 by Etest method
Procedure, shortened: (§2)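 Etest MIC. Overnight LB cultures at 37°C were diluted in sterile 0.85% NaCl to about 1 × 10^7 CFU/ml. 100 µl was spread on Mueller-Hinton agar, one strip was placed per plate, and plates were incubated at 37°C for 18 h. Equal cell numbers were seeded per plate, and results were verified in triplicate. PA14 wild type was included in each set as a susceptibility control.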

Pseudomonas aeruginosa [3] = assay: Antimicrobial activity against Pseudomonas aeruginosa PA14 PA0807 harboring ampDh3 mutant gene by Etest method; procedure, shortened: as §1
Pseudomonas aeruginosa [4] = assay: Antimicrobial activity against Pseudomonas aeruginosa PA14 PA0908 harboring mutation in hypothetical protein by Etest method; procedure, shortened: as §1
Pseudomonas aeruginosa [5] = assay: Antimicrobial activity against Pseudomonas aeruginosa PA14 PA1348 harboring mutation in conserved hypothetical protein by Etest method; procedure, shortened: as §1
Pseudomonas aeruginosa [6] = assay: Antimicrobial activity against Pseudomonas aeruginosa PA14 PA14_15600 harboring mutation in conserved hypothetical protein by Etest method; procedure, shortened: as §1
Pseudomonas aeruginosa [7] = assay: Antimicrobial activity against Pseudomonas aeruginosa PA14 PA14_43090 harboring mutation in hypothetical protein by Etest method; procedure, shortened: as §1
Pseudomonas aeruginosa [8] = assay: Antimicrobial activity against Pseudomonas aeruginosa PA14 PA14_06490 harboring mutation in hypothetical protein by Etest method; procedure, shortened: as §1
Pseudomonas aeruginosa [9] = assay: Antimicrobial activity against Pseudomonas aeruginosa PA14 PA2797 harboring mutation in putative anti-anti-sigma factor by Etest method; procedure, shortened: as §1
Pseudomonas aeruginosa [10] = assay: Antimicrobial activity against Pseudomonas aeruginosa PA14 PA3141 harboring wbpM mutant gene by Etest method; procedure, shortened: as §1
Pseudomonas aeruginosa [11] = assay: Antimicrobial activity against Pseudomonas aeruginosa PA14 PA3520 harboring mutation in putative periplasmic metal-binding protein by Etest method; procedure, shortened: as §2
Pseudomonas aeruginosa [12] = assay: Antimicrobial activity against Pseudomonas aeruginosa PA14 PA3620 harboring mutS mutant gene by Etest method; procedure, shortened: as §2
Pseudomonas aeruginosa [13] = assay: Antimicrobial activity against Pseudomonas aeruginosa PA14 PA3667 harboring mutation in putative cysteine sulfinate desulfinase by Etest method; procedure, shortened: as §2
Pseudomonas aeruginosa [14] = assay: Antimicrobial activity against Pseudomonas aeruginosa PA14 PA3704 harboring wspE mutant gene by Etest method; procedure, shortened: as §2
Pseudomonas aeruginosa [15] = assay: Antimicrobial activity against Pseudomonas aeruginosa PA14 PA4527 harboring pilC mutant gene by Etest method; procedure, shortened: as §2
Pseudomonas aeruginosa [16] = assay: Antimicrobial activity against Pseudomonas aeruginosa PA14 PA4748 harboring tpiA mutant gene by Etest method; procedure, shortened: as §2
Pseudomonas aeruginosa [17] = assay: Antimicrobial activity against Pseudomonas aeruginosa PA14 PA4946 harboring mutL mutant gene by Etest method; procedure, shortened: as §2
Pseudomonas aeruginosa [18] = assay: Antimicrobial activity against Pseudomonas aeruginosa PA14 PA5000 harboring wapR mutant gene by Etest method; procedure, shortened: as §2
Pseudomonas aeruginosa [19] = assay: Antimicrobial activity against Pseudomonas aeruginosa PA14 PA5001 harboring mutation in conserved hypothetical protein by Etest method; procedure, shortened: as §2
Pseudomonas aeruginosa [20] = assay: Antimicrobial activity against Pseudomonas aeruginosa PA14 PA5002 harboring mutation in hypothetical protein by Etest method; procedure, shortened: as §2
Pseudomonas aeruginosa [21] = assay: Antimicrobial activity against Pseudomonas aeruginosa PA14 PA5005 harboring mutation in putative carbamoyltransferase by Etest method; procedure, shortened: as §2
Pseudomonas aeruginosa [22] = assay: Antimicrobial activity against Pseudomonas aeruginosa PA14 PA5038 harboring aroB mutant gene by Etest method; procedure, shortened: as §2
Pseudomonas aeruginosa [23] = assay: Antimicrobial activity against Pseudomonas aeruginosa PA14 PA5192 harboring pckA mutant gene by Etest method; procedure, shortened: as §2
Pseudomonas aeruginosa [24] = assay: Antimicrobial activity against Pseudomonas aeruginosa PA14 PA5443 harboring uvrD mutant gene by Etest method; procedure, shortened: as §2
Pseudomonas aeruginosa [25] = assay: Antimicrobial activity against Pseudomonas aeruginosa PA14 PA0011 harboring mutation in putative 2-OH-lauroyltransferase by Etest method; procedure, shortened: as §1
Pseudomonas aeruginosa [26] = assay: Antimicrobial activity against Pseudomonas aeruginosa PA14 PA0401 harboring mutation in Noncatalytic dihydroorotase-like protein by Etest method; procedure, shortened: as §1
Pseudomonas aeruginosa [27] = assay: Antimicrobial activity against Pseudomonas aeruginosa PA14 PA0427 harboring oprM mutant gene by Etest method; procedure, shortened: as §1
Pseudomonas aeruginosa [28] = assay: Antimicrobial activity against Pseudomonas aeruginosa PA14 PA0764 harboring mucB mutant gene by Etest method; procedure, shortened: as §1
Pseudomonas aeruginosa [29] = assay: Antimicrobial activity against Pseudomonas aeruginosa PA14 PA0766 harboring mucD mutant gene by Etest method; procedure, shortened: as §1
Pseudomonas aeruginosa [30] = assay: Antimicrobial activity against Pseudomonas aeruginosa PA14 PA1011 harboring mutation in putative lipoprotein by Etest method; procedure, shortened: as §1
Pseudomonas aeruginosa [31] = assay: Antimicrobial activity against Pseudomonas aeruginosa PA14 PA1195 harboring mutation in putative dimethylarginine dimethylaminohydrolase by Etest method; procedure, shortened: as §1
Pseudomonas aeruginosa [32] = assay: Antimicrobial activity against Pseudomonas aeruginosa PA14 PA14_07490/07510 harboring mutation in intergenic region by Etest method; procedure, shortened: as §1
Pseudomonas aeruginosa [33] = assay: Antimicrobial activity against Pseudomonas aeruginosa PA14 PA1483 harboring cycH mutant gene by Etest method; procedure, shortened: as §1
Pseudomonas aeruginosa [34] = assay: Antimicrobial activity against Pseudomonas aeruginosa PA14 PA2128 harboring cupA1 mutant gene by Etest method; procedure, shortened: as §1
Pseudomonas aeruginosa [35] = assay: Antimicrobial activity against Pseudomonas aeruginosa PA14 PA2963 harboring mutation in putative aminodeoxychorismate lyase by Etest method; procedure, shortened: as §1
Pseudomonas aeruginosa [36] = assay: Antimicrobial activity against Pseudomonas aeruginosa PA14 PA2970 harboring rpmF mutant gene by Etest method; procedure, shortened: as §1
Pseudomonas aeruginosa [37] = assay: Antimicrobial activity against Pseudomonas aeruginosa PA14 PA3050 harboring pyrD mutant gene by Etest method; procedure, shortened: as §1
Pseudomonas aeruginosa [38] = assay: Antimicrobial activity against Pseudomonas aeruginosa PA14 PA3433 harboring mutation in putative transcriptional regulator, LysR family by Etest method; procedure, shortened: as §2
Pseudomonas aeruginosa [39] = assay: Antimicrobial activity against Pseudomonas aeruginosa PA14 PA3649 harboring mutation in putative membrane-associated zinc metalloprotease by Etest method; procedure, shortened: as §2
Pseudomonas aeruginosa [40] = assay: Antimicrobial activity against Pseudomonas aeruginosa PA14 PA3800 harboring mutation in conserved hypothetical protein by Etest method; procedure, shortened: as §2
Pseudomonas aeruginosa [41] = assay: Antimicrobial activity against Pseudomonas aeruginosa PA14 PA3818 harboring suhB mutant gene by Etest method; procedure, shortened: as §2
Pseudomonas aeruginosa [42] = assay: Antimicrobial activity against Pseudomonas aeruginosa PA14 PA3978 harboring mutation in hypothetical protein by Etest method; procedure, shortened: as §2
Pseudomonas aeruginosa [43] = assay: Antimicrobial activity against Pseudomonas aeruginosa PA14 PA4007 harboring proA mutant gene by Etest method; procedure, shortened: as §2
Pseudomonas aeruginosa [44] = assay: Antimicrobial activity against Pseudomonas aeruginosa PA14 PA4088 harboring mutation in putative aminotransferase by Etest method; procedure, shortened: as §2
Pseudomonas aeruginosa [45] = assay: Antimicrobial activity against Pseudomonas aeruginosa PA14 PA4753 harboring mutation in putative RNA-binding protein by Etest method; procedure, shortened: as §2
Pseudomonas aeruginosa [46] = assay: Antimicrobial activity against Pseudomonas aeruginosa PA14 PA5288 harboring glnK mutant gene by Etest method; procedure, shortened: as §2
Pseudomonas aeruginosa [47] = assay: Antimicrobial activity against Pseudomonas aeruginosa PA14 PA5366 harboring pstB mutant gene by Etest method; procedure, shortened: as §2
Pseudomonas aeruginosa [48] = assay: Antimicrobial activity against Pseudomonas aeruginosa PA14 PA14_23430 harboring mutation in putative heparinase by Etest method; procedure, shortened: as §1

C[C@@H](O)[C@H]1C(=O)N2C(C(=O)O)=C(S[C@@H]3CN[C@H](C(=O)N(C)C)C3)[C@H](C)[C@H]12 [MEROPENEM]
MIC (Pseudomonas aeruginosa [1]): 0.19 µg/mL (≈ 0.495 µM) | MIC (Pseudomonas aeruginosa [2]): 0.125 µg/mL (≈ 0.326 µM) | MIC (Pseudomonas aeruginosa [3]): 0.25 µg/mL (≈ 0.652 µM) | MIC (Pseudomonas aeruginosa [4]): 0.25 µg/mL (≈ 0.652 µM) | MIC (Pseudomonas aeruginosa [5]): 0.5 µg/mL (≈ 1.3 µM) | MIC (Pseudomonas aeruginosa [6]): 0.125 µg/mL (≈ 0.326 µM) | MIC (Pseudomonas aeruginosa [7]): 0.125 µg/mL (≈ 0.326 µM) | MIC (Pseudomonas aeruginosa [8]): 0.125 µg/mL (≈ 0.326 µM) | MIC (Pseudomonas aeruginosa [9]): 0.094 µg/mL (≈ 0.245 µM) | MIC (Pseudomonas aeruginosa [10]): 0.125 µg/mL (≈ 0.326 µM) | MIC (Pseudomonas aeruginosa [11]): 0.38 µg/mL (≈ 0.991 µM) | MIC (Pseudomonas aeruginosa [12]): 0.125 µg/mL (≈ 0.326 µM) | MIC (Pseudomonas aeruginosa [13]): 0.125 µg/mL (≈ 0.326 µM) | MIC (Pseudomonas aeruginosa [14]): 0.25 µg/mL (≈ 0.652 µM) | MIC (Pseudomonas aeruginosa [15]): 0.125 µg/mL (≈ 0.326 µM) | MIC (Pseudomonas aeruginosa [16]): 0.25 µg/mL (≈ 0.652 µM) | MIC (Pseudomonas aeruginosa [17]): 0.094 µg/mL (≈ 0.245 µM) | MIC (Pseudomonas aeruginosa [18]): 0.38 µg/mL (≈ 0.991 µM) | MIC (Pseudomonas aeruginosa [19]): 0.38 µg/mL (≈ 0.991 µM) | MIC (Pseudomonas aeruginosa [20]): 0.094 µg/mL (≈ 0.245 µM) | MIC (Pseudomonas aeruginosa [21]): 0.125 µg/mL (≈ 0.326 µM) | MIC (Pseudomonas aeruginosa [22]): 0.25 µg/mL (≈ 0.652 µM) | MIC (Pseudomonas aeruginosa [23]): 0.25 µg/mL (≈ 0.652 µM) | MIC (Pseudomonas aeruginosa [24]): 0.094 µg/mL (≈ 0.245 µM) | MIC (Pseudomonas aeruginosa [25]): 0.125 µg/mL (≈ 0.326 µM) | MIC (Pseudomonas aeruginosa [26]): 0.064 µg/mL (≈ 0.167 µM) | MIC (Pseudomonas aeruginosa [27]): 0.023 µg/mL (≈ 0.06 µM) | MIC (Pseudomonas aeruginosa [28]): 0.125 µg/mL (≈ 0.326 µM) | MIC (Pseudomonas aeruginosa [29]): 0.125 µg/mL (≈ 0.326 µM) | MIC (Pseudomonas aeruginosa [30]): 0.19 µg/mL (≈ 0.495 µM) | MIC (Pseudomonas aeruginosa [31]): 0.125 µg/mL (≈ 0.326 µM) | MIC (Pseudomonas aeruginosa [32]): 0.094 µg/mL (≈ 0.245 µM) | MIC (Pseudomonas aeruginosa [33]): 0.125 µg/mL (≈ 0.326 µM) | MIC (Pseudomonas aeruginosa [34]): 0.125 µg/mL (≈ 0.326 µM) | MIC (Pseudomonas aeruginosa [35]): 0.125 µg/mL (≈ 0.326 µM) | MIC (Pseudomonas aeruginosa [36]): 0.125 µg/mL (≈ 0.326 µM) | MIC (Pseudomonas aeruginosa [37]): 0.094 µg/mL (≈ 0.245 µM) | MIC (Pseudomonas aeruginosa [38]): 0.125 µg/mL (≈ 0.326 µM) | MIC (Pseudomonas aeruginosa [39]): 0.125 µg/mL (≈ 0.326 µM) | MIC (Pseudomonas aeruginosa [40]): 0.125 µg/mL (≈ 0.326 µM) | MIC (Pseudomonas aeruginosa [41]): 0.064 µg/mL (≈ 0.167 µM) | MIC (Pseudomonas aeruginosa [42]): 0.125 µg/mL (≈ 0.326 µM) | MIC (Pseudomonas aeruginosa [43]): 0.125 µg/mL (≈ 0.326 µM) | MIC (Pseudomonas aeruginosa [44]): 0.125 µg/mL (≈ 0.326 µM) | MIC (Pseudomonas aeruginosa [45]): 0.064 µg/mL (≈ 0.167 µM) | MIC (Pseudomonas aeruginosa [46]): 0.047 µg/mL (≈ 0.123 µM) | MIC (Pseudomonas aeruginosa [47]): 0.125 µg/mL (≈ 0.326 µM) | MIC (Pseudomonas aeruginosa [48]): 0.125 µg/mL (≈ 0.326 µM)
